Values joined by “and” are separate entries in the source; they are usually repeats but may differ in a detail not shown here. Equal values may be shown once. Read-outs that look alike come from different tables or passages of the source.
Legend:
Human VEGFR-2 = Human VEGFR-2 (Homo sapiens, UniProt P35968); test: In vitro VEGFR-2 assay; assay type: biochemical
MCF-7 = test: cells; assay type: cell-based, human
HepG-2 = test: MTT anti-proliferative assay, HepG-2; assay type: cell-based, human
primary rat hepatocytes = test: In vitro cytotoxicity against normal hepatic cells; assay type: cell-based; details: HepG-2 vs primary rat hepatocytes
HepG-2 cells = test: Cell cycle analysis; assay type: cell-based, human; details: HepG-2, 17b 2.3 μM
BAX = test: Western blot, BAX expression in HepG-2; assay type: cell-based, human
Procedure, shortened: (§1)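 HepG-2 cells exposed 24 h to test compound at 2.3 μM, then probed by western blot for BAX, Bcl-2, active caspase-9 and active caspase-3. Each band is normalized to β-actin and expressed relative to control, and the BAX/Bcl-2 ratio is also tabulated. Values are mean ± SEM of three independent experiments, with significance flagged at p < 0.05, 0.01 and 0.001.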

Bcl-2 = test: Western blot, Bcl-2 expression in HepG-2; assay type: cell-based, human
Procedure, shortened: as §1

caspase-9 = test: Western blot, active caspase-9 in HepG-2; assay type: cell-based, human
Procedure, shortened: as §1

caspase-3 = test: Western blot, active caspase-3 in HepG-2; assay type: cell-based, human
Procedure, shortened: as §1

BAX/Bcl-2 ratio = test: Western blot, BAX/Bcl-2 ratio in HepG-2; assay type: cell-based, human; details: HepG-2 treated 24 h, 2.3 μM; control 1.00; mean ± SEM
Procedure, shortened: as §1

[1] = HepG-2 treated 24 h, 2.3 μM, control 1.00, mean ± SEM

Human VEGFR-2, sequence (P35968 20-1356): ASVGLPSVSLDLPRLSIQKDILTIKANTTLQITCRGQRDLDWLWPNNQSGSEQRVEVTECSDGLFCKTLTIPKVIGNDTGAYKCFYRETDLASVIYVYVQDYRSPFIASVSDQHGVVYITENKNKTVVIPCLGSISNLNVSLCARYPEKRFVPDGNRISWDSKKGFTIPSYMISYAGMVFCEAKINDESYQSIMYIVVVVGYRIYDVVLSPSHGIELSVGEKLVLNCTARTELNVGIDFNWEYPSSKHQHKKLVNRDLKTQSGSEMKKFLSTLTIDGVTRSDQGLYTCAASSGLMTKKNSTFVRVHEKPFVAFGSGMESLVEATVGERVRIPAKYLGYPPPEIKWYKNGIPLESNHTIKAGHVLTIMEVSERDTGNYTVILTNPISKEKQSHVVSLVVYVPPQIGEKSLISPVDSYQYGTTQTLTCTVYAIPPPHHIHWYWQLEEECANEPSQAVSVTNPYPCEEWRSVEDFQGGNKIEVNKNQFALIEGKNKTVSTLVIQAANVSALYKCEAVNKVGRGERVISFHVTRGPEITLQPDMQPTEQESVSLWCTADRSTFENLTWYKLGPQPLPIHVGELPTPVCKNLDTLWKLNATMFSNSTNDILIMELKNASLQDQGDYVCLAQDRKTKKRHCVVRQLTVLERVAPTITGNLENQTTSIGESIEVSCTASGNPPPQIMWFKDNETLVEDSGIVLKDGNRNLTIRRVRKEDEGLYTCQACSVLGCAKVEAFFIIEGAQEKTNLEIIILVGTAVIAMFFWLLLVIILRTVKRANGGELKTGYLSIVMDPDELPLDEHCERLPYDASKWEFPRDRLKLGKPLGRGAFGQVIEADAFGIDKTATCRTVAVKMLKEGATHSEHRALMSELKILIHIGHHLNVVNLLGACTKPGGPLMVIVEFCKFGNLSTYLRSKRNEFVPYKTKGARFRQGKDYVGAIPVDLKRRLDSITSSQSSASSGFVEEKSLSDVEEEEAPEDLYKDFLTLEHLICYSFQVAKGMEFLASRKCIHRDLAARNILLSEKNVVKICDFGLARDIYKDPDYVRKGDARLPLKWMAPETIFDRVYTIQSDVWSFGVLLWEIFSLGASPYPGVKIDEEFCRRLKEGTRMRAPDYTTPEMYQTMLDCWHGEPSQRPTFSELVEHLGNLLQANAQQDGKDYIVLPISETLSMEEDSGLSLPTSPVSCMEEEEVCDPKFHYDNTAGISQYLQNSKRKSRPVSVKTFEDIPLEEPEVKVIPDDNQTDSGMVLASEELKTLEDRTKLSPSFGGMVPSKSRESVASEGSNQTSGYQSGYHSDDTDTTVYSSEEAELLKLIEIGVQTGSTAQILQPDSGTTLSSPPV

Structure (SMILES): Cc1nc2ccccc2nc1SCC(=O)Nc1ccc(C(=O)Nc2ccc(O)cc2)cc1 [Compound 15c, N-(4-Hydroxyphenyl)-4-(2-((3-methylquinoxalin-2-yl)thio)acetamido)benzamide]
- IC50 (Human VEGFR-2): 27.8 ± 1.2 nM

Structure (SMILES): Cc1nc2ccccc2nc1SCC(=O)Nc1ccc(C(=O)NNC(=O)c2ccccc2O)cc1 [Compound 16, N-(4-(2-(2-Hydroxybenzoyl)hydrazine-1-carbonyl)phenyl)-2-((3-methylquinoxalin-2-yl)thio)acetamide]
- IC50 (Human VEGFR-2): 18.5 ± 0.8 nM

Structure (SMILES): Cc1nc2ccccc2nc1SCC(=O)Nc1ccc(C(=O)Nc2ccc([N+](=O)[O-])cc2O)cc1 [Compound 15d, N-(2-Hydroxy-4-nitrophenyl)-4-(2-((3-methylquinoxalin-2-yl)thio)acetamido)benzamide]
- IC50 (Human VEGFR-2): 31.5 ± 1.3 nM

Structure (SMILES): Cc1nc2ccccc2n(CC(=O)Nc2ccc(C(=O)Nc3ccc([N+](=O)[O-])cc3O)cc2)c1=O [Compound 17d, N-(2-Hydroxy-4-nitrophenyl)-4-(2-(3-methyl-2-oxoquinoxalin-1(2H)-yl)acetamido)benzamide]
- IC50 (MCF-7; Homo sapiens, MCF7, read-out: MCF-7 (IC50, μM)): 35.2 ± 1.6 µM
- IC50 (HepG-2; Homo sapiens, HepG2, read-out: HepG-2 (IC50, μM)): 22.4 ± 1.3 µM
- IC50 (Human VEGFR-2): 11.2 ± 0.3 nM

Structure (SMILES): Cc1nc2ccccc2n(CC(=O)Nc2ccc(C(=O)NNC(=O)c3ccccc3O)cc2)c1=O [Compound 18, N-(4-(2-(2-Hydroxybenzoyl)hydrazine-1-carbonyl)phenyl)-2-(3-methyl-2-oxoquinoxalin-1(2H)-yl)acetamide]
- IC50 (Human VEGFR-2): 11.2 ± 0.2 nM

Structure (SMILES): Cc1nc2ccccc2n(CC(=O)Nc2ccc(C(=O)Nc3ccc(O)cc3)cc2)c1=O [Compound 17c, N-(4-Hydroxyphenyl)-4-(2-(3-methyl-2-oxoquinoxalin-1(2H)-yl)acetamido)benzamide]
- IC50 (Human VEGFR-2): 13.9 ± 0.5 nM

Structure (SMILES): CCCCNC(=O)c1ccc(NC(=O)Cn2c(=O)c(C)nc3ccccc32)cc1 [Compound 17a, N-Butyl-4-(2-(3-methyl-2-oxoquinoxalin-1(2H)-yl)acetamido)benzamide]
- IC50 (Human VEGFR-2): 11.2 ± 0.4 nM

Structure (SMILES): CNC(=O)c1cc(Oc2ccc(NC(=O)Nc3ccc(Cl)c(C(F)(F)F)c3)cc2)ccn1 [Sorafenib, sorafenib, reference compound]
- cytotoxic activity against cancer HepG-2 cell line more than against normal hepatic cells (primary rat hepatocytes): 11 fold

Structure (SMILES): Cc1nc2ccccc2n(CC(=O)Nc2ccc(C(=O)Nc3cccc(Cl)c3)cc2)c1=O [Compound 17b, N-(3-Chlorophenyl)-4-(2-(3-methyl-2-oxoquinoxalin-1(2H)-yl)acetamido)benzamide]
- IC50 (MCF-7; read-out: MCF-7 (IC50), MTT, mean ± S.D. of three experiments): 2.8 ± 0.2 µM
- IC50 (HepG-2; read-out: HepG-2 (IC50), MTT, mean ± S.D. of three experiments): 2.3 ± 0.2 µM
- cytotoxic activity against cancer HepG-2 cell line more than against normal hepatic cells (primary rat hepatocytes): 10 fold
- Cell cycle analysis (%) % G1 (HepG-2 cells): 40.03 ± 2.82 %
- Cell cycle analysis (%) % G2/M (HepG-2 cells): 30.38% and 30.38 ± 2.93 %
- Cell cycle analysis (%) % S (HepG-2 cells): 28.31 ± 1.01%
- Cell cycle analysis (%) % Sub-G1 (HepG-2 cells): 1.27 ± 0.17%
- boost of BAX level (BAX; HepG-2, 2.3 μM): approximately 4 fold
- Protein expression (normalized to β-actin) BAX (BAX; [1]): 4.21 ± 0.60
- downregulation of Bcl-2 level (Bcl-2; HepG-2, 2.3 μM): around 3 fold
- Protein expression (normalized to β-actin) Bcl-2 (Bcl-2; [1]): 0.32 ± 0.04
- increase of caspase-9 level compared to control cells (caspase-9; HepG-2, 2.3 μM): 1.74 fold
- Protein expression (normalized to β-actin) Caspases-9 (caspase-9; [1]): 1.74 ± 0.20
- increase of caspase-3 level compared to control cells (caspase-3; HepG-2, 2.3 μM): 1.8 fold
- Protein expression (normalized to β-actin) Caspases-3 (caspase-3; [1]): 1.85 ± 0.26
- Protein expression (normalized to β-actin) BAX/Bcl-2 ratio (BAX/Bcl-2 ratio): 9.30 ± 2.66

Structure (SMILES): Cc1nc2ccccc2nc1SCC(=O)Nc1ccc(C(=O)Nc2cccc(Cl)c2)cc1 [Compound 15b, N-(3-Chlorophenyl)-4-(2-((3-methylquinoxalin-2-yl)thio)acetamido)benzamide]
- IC50 (Human VEGFR-2): 3.4 ± 0.2 nM

Structure (SMILES): CCCCNC(=O)c1ccc(NC(=O)CSc2nc3ccccc3nc2C)cc1 [Compound 15a, N-Butyl-4-(2-((3-methylquinoxalin-2-yl)thio)acetamido)benzamide]
- IC50 (Human VEGFR-2): 23.1 ± 0.8 nM
